Consider four compounds from ChEMBL document CHEMBL4321831, “Vaccine Adjuvants Derivatized from Momordica Saponins I and II” (J Med Chem, 2019).

Series [1] relates to Mus musculus. Put plainly: Immuno-adjuvant activity in recombinant Porphyromonas gingivalis HagB-immunized BALB/c mouse assessed as potentiation of antibody response to rHagB by measuring serum anti-rHagB IgG1 activity at 100 ug, sc administered immediately and on day 14, 28 and measured at week 6 by ELISA. The class given is functional, organism-based. In general terms: ELISA stands for enzyme-linked immunosorbent assay.

The subject of series [2] is Mus musculus. The experiment in a line: Immuno-adjuvant activity in recombinant Porphyromonas gingivalis HagB-immunized BALB/c mouse assessed as potentiation of antibody response to rHagB by measuring increase in serum anti-rHagB IgG1 activity at 100 ug, sc administered immediately and on day 14, 28 and measured at week 2 to 4 by ELISA. The class given is functional, organism-based.

For series [3], the system named is Mus musculus. The experiment in a line: Immuno-adjuvant activity in recombinant Porphyromonas gingivalis HagB-immunized BALB/c mouse assessed as potentiation of antibody response to rHagB by measuring increase in serum anti-rHagB IgG activity at 100 ug, sc administered immediately and on day 14, 28 and measured at week 2 to 4 by ELISA. The class given is functional, organism-based.

Series [4] deals with Mus musculus. Put plainly: Immuno-adjuvant activity in OVA-immunized BALB/c mouse assessed as potentiation of antibody response to OVA by measuring increase in serum anti-OVA IgG2a activity at 100 ug, sc administered immediately and on day 14, 28 and measured at week 4 to 6 by ELISA. The class given is functional, organism-based. In a few lines: (§1)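 Female BALB/c mice (8–10 weeks, six per group) got sc OVA (20 μg) plus adjuvant (100 μg) on days 0, 14 and 28. Tail-vein serum was taken before each dose and 2 weeks after the last. ELISA plates were coated with OVA (0.1 μg/mL) in borate-buffered saline, pH 8.2. Serial 2-fold serum dilutions were run in duplicate, detected with HRP anti-mouse IgG/IgG1/IgG2a and o-phenylenediamine, and read at 490 nm.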

For series [5], the system named is Mus musculus. The experiment in a line: Immuno-adjuvant activity in recombinant Porphyromonas gingivalis HagB-immunized BALB/c mouse assessed as potentiation of antibody response to rHagB by measuring increase in serum anti-rHagB IgG activity at 100 ug, sc administered immediately and on day 14, 28 and measured at week 6 by ELISA. The class given is functional, organism-based.

In series [6] the test system is Mus musculus. Put plainly: Immuno-adjuvant activity in OVA-immunized BALB/c mouse assessed as potentiation of antibody response to OVA by measuring serum anti-OVA IgG2a level at 100 ug, sc administered immediately and on day 14, 28 and measured at week 6 by ELISA (reference value: 0.1 ug/ml). The class given is functional. In a few lines:
as §1

Series [7] concerns Mus musculus. Put plainly: Immuno-adjuvant activity in OVA-immunized BALB/c mouse assessed as potentiation of antibody response to OVA by measuring serum anti-OVA IgG1 level at 100 ug, sc administered immediately and on day 14, 28 and measured at week 6 by ELISA (reference value: 113 +/- 37 ug/ml). The class given is functional. In a few lines: as §1
For series [8], the system named is Mus musculus. Put plainly: Immuno-adjuvant activity in OVA-immunized BALB/c mouse assessed as potentiation of antibody response to OVA by measuring serum anti-OVA IgG2a activity at 100 ug, sc administered immediately and on day 14, 28 and measured at week 2 by ELISA. The class given is functional, organism-based. In a few lines:
as §1

Series [9] in a line: Toxicity in OVA-immunized BALB/c mouse assessed as changes in body weight at 100 ug, sc administered immediately and on day 14, 28 and measured at week 6. The class given is organism-based. As to conditions: in vivo. In a few lines: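 Female BALB/c mice (8–10 weeks, six per group) received sc OVA (20 μg) with adjuvant (100 μg) on days 0, 14 and 28. Body weight was recorded before each immunization and 2 weeks after the final one.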

Series [10] concerns Mus musculus. The experiment in a line: Immuno-adjuvant activity in OVA-immunized BALB/c mouse assessed as potentiation of antibody response to OVA by measuring increase in serum anti-OVA IgG activity at 100 ug, sc administered immediately and on day 14, 28 and measured at week 2 to 6 by ELISA. The class given is functional, organism-based. In outline:
as §1

Series [11] has as its system Mus musculus. The experiment in a line: Immuno-adjuvant activity in OVA-immunized BALB/c mouse assessed as potentiation of antibody response to OVA by measuring ratio of serum anti-OVA IgG2a to serum anti-OVA IG1 level at 100 ug, sc administered immediately and on day 14, 28 and measured at week 6 by ELISA. The class given is functional.
In series [12] the test system is Mus musculus. Put plainly: Immuno-adjuvant activity in OVA-immunized BALB/c mouse assessed as potentiation of antibody response to OVA by measuring increase in serum anti-OVA IgG1 activity at 100 ug, sc administered immediately and on day 14, 28 and measured at week 2 to 4 by ELISA. The class given is functional, organism-based. In outline: as §1
A short description of series [13]: Acute toxicity in BALB/c mouse assessed as mouse survival at 100 to 200 ug, sc measured after 5 days. The class given is organism-based. As to conditions: in vivo. In a few lines: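 Female BALB/c mice, 10 weeks old, 5 per group, given a single subcutaneous injection in the neck of adjuvant in 0.1 mL PBS at doses from 100 to 5000 μg, with untreated controls. Survival was counted 5 days after injection. Surviving mice were checked through day 7 for fur condition, behaviour, lethargy and lesion formation.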

Series [14] relates to Mus musculus. The experiment in a line: Immuno-adjuvant activity in OVA-immunized BALB/c mouse assessed as potentiation of antibody response to OVA by measuring increase in serum anti-OVA IgG activity at 100 ug, sc administered immediately and on day 14, 28 and measured at week 2 to 4 by ELISA. The class given is functional, organism-based. In a few lines:
as §1

Series [15] concerns Mus musculus. The experiment in a line: Immuno-adjuvant activity in OVA-immunized BALB/c mouse assessed as potentiation of antibody response to OVA by measuring serum anti-OVA IgG activity at 100 ug, sc administered immediately and on day 14, 28 and measured at week 6 by ELISA. The class given is functional, organism-based. In a few lines: as §1
The subject of series [16] is Mus musculus. Put plainly: Immuno-adjuvant activity in recombinant Porphyromonas gingivalis HagB-immunized BALB/c mouse assessed as potentiation of antibody response to rHagB by measuring serum anti-rHagB IgG2a activity at 100 ug, sc administered immediately and on day 14, 28 and measured at week 6 by ELISA. The class given is functional, organism-based.
Series [17] concerns Mus musculus. Put plainly: Immuno-adjuvant activity in OVA-immunized BALB/c mouse assessed as potentiation of antibody response to OVA by measuring increase in serum anti-OVA IgG1 activity at 100 ug, sc administered immediately and on day 14, 28 and measured at week 6 by ELISA. The class given is functional, organism-based. In a few lines: as §1
For series [18], the system named is Mus musculus. The experiment in a line: Immuno-adjuvant activity in OVA-immunized BALB/c mouse assessed as potentiation of antibody response to OVA by measuring increase in serum anti-OVA IgG activity at 100 ug, sc administered immediately and on day 14, 28 and measured at week 4 to 6 by ELISA. The class given is functional, organism-based. In a few lines:
as §1

Series [19] has as its system Mus musculus. The experiment in a line: Immuno-adjuvant activity in recombinant Porphyromonas gingivalis HagB-immunized BALB/c mouse assessed as potentiation of antibody response to rHagB by measuring increase in serum anti-rHagB IgG2a activity at 100 ug, sc administered immediately and on day 14, 28 and measured at week 2 to 4 by ELISA. The class given is functional, organism-based.

Activity calls are given as the source filed them. The rule behind the calls is not given here. Bounds are passed on as bounds.

Regarding `C[C@@H]1O[C@@H](O[C@H]2[C@H](O)[C@@H](C(=O)O)O[C@@H](O[C@H]3CC[C@]4(C)[C@H]5CC=C6[C@H]7CC(C)(C)CC[C@]7(C(=O)O[C@@H]7O[C@H](C)[C@H](O)[C@H](O)[C@H]7O[C@@H]7O[C@@H](C)[C@H](O[C@@H]8OC[C@@H](O)[C@H](O)[C@H]8O)[C@@H](O[C@@H]8O[C@H](CO)[C@@H](O)[C@H](O[C@@H]9OC[C@@H](O)[C@H](O)[C@H]9O)[C@H]8O)[C@H]7O)CC[C@@]6(C)[C@]5(C)CC[C@H]4[C@]3(C)C=O)[C@@H]2O[C@@H]2O[C@H](CO)[C@H](O)[C@H](O)[C@H]2O)[C@H](O)[C@H](O)[C@H]1O`, the result in [1], in series [4], in series [5], in [8] and in [10] was inactive. Also, the result in series [2], in series [3] and in series [12] was Active. Further, the Activity in series [6] was 0.2 µg/mL; in [7], 233 µg/mL; in [9], “Non-Toxic”. Moreover, in series [11], the Ratio is reported as under 0.001.

Turning to `CC1(C)CC[C@]2(C(=O)O[C@@H]3O[C@H](CO)[C@@H](O)[C@H](O[C@@H]4O[C@H](CO)[C@@H](O)[C@H](O[C@@H]5O[C@H](CO)[C@@H](O)[C@H](O[C@@H]6O[C@H](CO)[C@@H](O)[C@H](O[C@@H]7O[C@H](CO)[C@@H](O)[C@H](O)[C@H]7O)[C@H]6O)[C@H]5O)[C@H]4O)[C@H]3O)[C@H](O)C[C@]3(C)C(=CC[C@@H]4[C@@]5(C)CC[C@H](O[C@@H]6O[C@H](CO)[C@@H](O)[C@H](O[C@@H]7O[C@H](CO)[C@@H](O)[C@H](O[C@@H]8O[C@H](CO)[C@@H](O)[C@H](O)[C@H]8O)[C@H]7O)[C@H]6O)[C@@](C)(C=O)[C@@H]5CC[C@]43C)[C@H]2C1`, the survival at 120 h in [13] came out at 0%.

As to `C[C@@H]1O[C@@H](O[C@H]2[C@H](O)[C@@H](C(=O)O)O[C@@H](O[C@H]3CC[C@]4(C)[C@H]5CC=C6[C@H]7CC(C)(C)CC[C@]7(C(=O)O[C@@H]7O[C@H](C)[C@H](O)[C@H](O)[C@H]7O[C@@H]7O[C@@H](C)[C@H](O[C@@H]8OC[C@@H](O)[C@H](O)[C@H]8O)[C@@H](O[C@@H]8O[C@H](CO)[C@@H](O)[C@H](O[C@@H]9OC[C@@H](O)[C@H](O)[C@H]9O)[C@H]8O)[C@H]7O)[C@H](O)C[C@@]6(C)[C@]5(C)CC[C@H]4[C@]3(C)C=O)[C@@H]2O[C@@H]2O[C@H](CO)[C@H](O)[C@H](O)[C@H]2O)[C@H](O)[C@H](O)[C@H]1O`, the outcome in series [1], in series [4], in series [5], in [8] and in series [15] was inactive. For the same compound, the result in series [2], in [3], in series [14] and in series [12] was Active. Besides, the Activity was 0.1 µg/mL in series [6], 262 µg/mL in [7] and “Non-Toxic” in [9]. Besides, the Ratio in [11] is given as under 0.001.

As to `CCCCCCCCCCCCNC(=O)[C@H]1O[C@@H](O[C@H]2CC[C@]3(C)[C@H]4CC=C5[C@H]6CC(C)(C)CC[C@]6(C(=O)O[C@@H]6O[C@H](C)[C@H](O)[C@H](O)[C@H]6O[C@@H]6O[C@@H](C)[C@H](O[C@@H]7OC[C@@H](O)[C@H](O)[C@H]7O)[C@@H](O[C@@H]7O[C@H](CO)[C@@H](O)[C@H](O[C@@H]8OC[C@@H](O)[C@H](O)[C@H]8O)[C@H]7O)[C@H]6O)[C@H](O)C[C@@]5(C)[C@]4(C)CC[C@H]3[C@]2(C)C=O)[C@H](O[C@@H]2O[C@H](CO)[C@H](O)[C@H](O)[C@H]2O)[C@@H](O[C@@H]2O[C@@H](C)[C@H](O)[C@@H](O)[C@H]2O)[C@@H]1O`, the result in [1], in series [16], in series [4], in [5] and in [8] was inactive. Besides, the outcome in series [2], in [3], in series [17], in series [18], in [12] and in series [19] was Active. Further, the Activity in series [6] was 1 µg/mL; in series [7] it was 869 µg/mL; in series [9], “Non-Toxic”. Also, in series [11], the Ratio is under 0.001.
